According to ChEMBL document CHEMBL4266041, “Hydroxybiphenylamide GroEL/ES Inhibitors Are Potent Antibacterials against Planktonic and Biofilm Forms of Staphylococcus aureus” (J Med Chem, 2018):

Key:
Klebsiella pneumoniae = test: Antibacterial activity against Klebsiella pneumoniae ATCC 13883 after 6 to 8 hrs by bacterial proliferation assay; format: functional, organism-based
How it was run: (§1)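 Bacterial growth inhibition in liquid culture. The highest concentration tested was 100 µM. The mean was back-calculated from the average log value. Values above the top concentration were set 0.1 log unit higher.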

Enterococcus faecium = test: Antibacterial activity against Enterococcus faecium ATCC 19434 after 24 hrs by bacterial proliferation assay; format: functional, organism-based; conditions: ATCC 19434, 24 h
Acinetobacter baumannii = test: Antibacterial activity against Acinetobacter baumannii ATCC 19606 after 24 hrs by bacterial proliferation assay; format: functional, organism-based; conditions: ATCC 19606 = CIP 70.34 = JCM 6841, 24 h; how it was run: as §1
Staphylococcus aureus [1] = test: Antibacterial activity against Staphylococcus aureus ATCC 25923 after 6 to 8 hrs by bacterial proliferation assay; format: functional, organism-based
[2] = target: T1, Thiosulfate sulfurtransferase (Homo sapiens, UniProt Q16762); test: Inhibition of refolded rhodanese (unknown origin) preincubated with Escherichia coli GroEL/GroES for 60 mins in absence of compound followed by compound addition by spectrometric analysis
T1 sequence (Q16762 whole entry): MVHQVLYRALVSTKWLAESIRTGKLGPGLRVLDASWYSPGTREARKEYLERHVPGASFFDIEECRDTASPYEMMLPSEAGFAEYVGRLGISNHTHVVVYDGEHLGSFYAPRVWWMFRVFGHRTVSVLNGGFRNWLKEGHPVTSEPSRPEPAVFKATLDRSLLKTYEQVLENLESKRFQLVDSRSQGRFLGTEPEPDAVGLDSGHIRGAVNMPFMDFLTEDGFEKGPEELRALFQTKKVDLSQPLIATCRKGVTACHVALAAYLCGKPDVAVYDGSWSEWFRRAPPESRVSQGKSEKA

Enterobacter cloacae = test: Antibacterial activity against Enterobacter cloacae subsp. cloacae ATCC 13047 after 24 hrs by bacterial proliferation assay; format: functional, organism-based; conditions: subsp. cloacae ATCC 13047, 24 h; how it was run: as §1
Staphylococcus aureus [3] = test: Antibacterial activity against methicillin-resistant Staphylococcus aureus ATCC BAA-44 after 6 to 8 hrs by bacterial proliferation assay; format: functional, organism-based; conditions: Staphylococcus aureus, ATCC BAA-44
[4] = Inhibition of refolded MDH (unknown origin) preincubated with Escherichia coli GroEL/GroES for 45 mins in absence of compound followed by compound addition and measured for 20 to 35 mins by spectrometric analysis
E. coli GroEL/ES [5] = target: T2, E. coli GroEL/ES (Escherichia coli, UniProt P0A6F5); test: Inhibition of Escherichia coli GroEL expressed in Escherichia coli DH5alpha/Escherichia coli GroES expressed in Escherichia coli BL21 (DE3) assessed as reduction in GroEL/GroES-mediated denatured rhodanese refolding after 45 mins by spectrometric analysis
How it was run: (§2)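 Uses E. coli GroEL/ES with a denatured MDH or rhodanese reporter. GroEL first forms a binary complex with the denatured reporter. Refolding is started by adding ATP and GroES, then reporter enzyme activity is read. DMSO is the negative control. IC50 values from replicate curves are log-averaged after ROUT outlier screening.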

Pseudomonas aeruginosa = test: Antibacterial activity against Pseudomonas aeruginosa ATCC 10145 after 24 hrs by bacterial proliferation assay; format: functional, organism-based; conditions: ATCC 10145, 24 h; how it was run: as §1
HSP60/HSP10 = HSP60/HSP10 (Homo sapiens, UniProt P10809); test: Inhibition of human N-terminal octa-His-tagged HSP60 expressed in Escherichia coli Rosetta(DE3) pLysS/human HSP10 expressed in Escherichia coli Rosetta(DE3) assessed as reduction in HSP60/HSP10-mediated denatured MDH refolding after 40 to 60 mins by spectrometric analysis
How it was run: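 Human HSP60/10 refolding of denatured MDH, run the same way as the GroEL/ES-dMDH assay. A binary complex of chaperonin and denatured MDH is formed, and refolding is started with ATP and HSP10. MDH activity is the read-out. DMSO is the negative control. IC50 values from replicate curves are log-averaged after ROUT outlier screening.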

E. coli GroEL/ES [6] = target: T2, E. coli GroEL/ES; test: Inhibition of Escherichia coli GroEL expressed in Escherichia coli DH5alpha/Escherichia coli GroES expressed in Escherichia coli BL21 (DE3) assessed as reduction in GroEL/GroES-mediated denatured MDH refolding after 20 to 40 mins by spectrometric analysis; how it was run: as §2
HEK293 = test: Cytotoxicity against HEK293 cells assessed as reduction in cell viability after 48 hrs by Alamar Blue reporter assay; conditions: human, hek293, 48 h
[7] = Cytotoxicity against human THLE3 cells assessed as reduction in cell viability after 48 hrs by Alamar Blue reporter assay; conditions: 48 h

Chain of HSP60/HSP10 (P10809 whole entry): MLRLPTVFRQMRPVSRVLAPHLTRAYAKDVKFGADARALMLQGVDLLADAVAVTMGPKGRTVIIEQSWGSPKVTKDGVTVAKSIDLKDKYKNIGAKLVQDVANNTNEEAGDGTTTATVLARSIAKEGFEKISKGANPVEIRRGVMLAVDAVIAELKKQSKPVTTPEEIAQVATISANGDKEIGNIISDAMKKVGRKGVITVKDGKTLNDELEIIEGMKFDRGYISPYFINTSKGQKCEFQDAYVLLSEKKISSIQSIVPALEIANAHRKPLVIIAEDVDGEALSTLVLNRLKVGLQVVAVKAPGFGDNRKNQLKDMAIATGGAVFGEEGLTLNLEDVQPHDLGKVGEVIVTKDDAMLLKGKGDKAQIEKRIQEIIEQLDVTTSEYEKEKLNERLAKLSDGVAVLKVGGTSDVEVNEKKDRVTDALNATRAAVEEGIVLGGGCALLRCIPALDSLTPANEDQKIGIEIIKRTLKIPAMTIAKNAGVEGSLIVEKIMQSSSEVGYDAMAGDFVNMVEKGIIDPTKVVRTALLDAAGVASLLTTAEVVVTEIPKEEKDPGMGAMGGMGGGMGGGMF
Chain of HSP60/HSP10 (P61604 whole entry, further chain): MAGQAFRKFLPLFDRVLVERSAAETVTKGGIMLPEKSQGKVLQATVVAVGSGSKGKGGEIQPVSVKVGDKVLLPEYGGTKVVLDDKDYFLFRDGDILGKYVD
T2 sequence (P0A6F5 whole entry, looked up): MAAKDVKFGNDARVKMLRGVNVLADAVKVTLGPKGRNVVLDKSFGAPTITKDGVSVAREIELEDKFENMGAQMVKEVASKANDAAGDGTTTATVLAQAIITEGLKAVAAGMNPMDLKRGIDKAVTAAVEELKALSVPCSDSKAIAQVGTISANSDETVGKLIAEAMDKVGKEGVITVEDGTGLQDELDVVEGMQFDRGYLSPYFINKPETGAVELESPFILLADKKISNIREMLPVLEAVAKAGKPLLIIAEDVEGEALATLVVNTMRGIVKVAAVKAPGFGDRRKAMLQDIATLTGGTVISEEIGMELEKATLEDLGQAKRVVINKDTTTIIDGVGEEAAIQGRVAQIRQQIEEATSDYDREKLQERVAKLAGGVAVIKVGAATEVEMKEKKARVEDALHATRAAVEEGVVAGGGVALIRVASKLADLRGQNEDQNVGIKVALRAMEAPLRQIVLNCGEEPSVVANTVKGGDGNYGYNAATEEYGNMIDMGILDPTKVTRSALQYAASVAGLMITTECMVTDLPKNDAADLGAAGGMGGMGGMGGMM

SMILES | EC50 (Klebsiella pneumoniae) | EC50 (Enterococcus faecium) | EC50 (Acinetobacter baumannii) | EC50 (Staphylococcus aureus [1]) | IC50 [2] | EC50 (Enterobacter cloacae) | EC50 (Staphylococcus aureus [3]) | IC50 [4] | IC50 (E. coli GroEL/ES [5]) | EC50 (Pseudomonas aeruginosa) | IC50 (HSP60/HSP10) | IC50 (E. coli GroEL/ES [6]) | CC50 (HEK293) | CC50 [7]
COc1ccccc1C(=O)Nc1cccc(Cl)c1 | > 100 µM | > 100 µM | > 100 µM | > 100 µM | > 100 µM | > 100 µM | > 100 µM | > 63 µM | > 100 µM | > 100 µM | > 100 µM | > 100 µM | > 100 µM | > 100 µM
O=C(Nc1ccc(Sc2nc3ccccc3s2)cc1)c1cc(Br)ccc1O | > 100 µM | 19 µM | > 100 µM | 0.12 µM | > 100 µM | > 100 µM | 0.14 µM | > 63 µM | 30 µM | > 100 µM | > 100 µM | 38 µM | 42 µM | 12 µM
CC1(C)S[C@@H]2[C@H](NC(=O)[C@H](N)c3ccccc3)C(=O)N2[C@H]1C(=O)O [AMPICILLIN] | > 100 µM | 6.9 µM | > 100 µM | 0.19 µM | > 100 µM | > 100 µM | > 100 µM | > 63 µM | > 100 µM | > 100 µM | > 100 µM | > 100 µM | > 100 µM | > 100 µM
O=C(Nc1ccccc1)c1ccccc1O [SALICYLANILIDE] | > 100 µM | > 100 µM | > 100 µM | 28 µM | > 100 µM | > 100 µM | 51 µM | > 63 µM | > 100 µM | > 100 µM | > 100 µM | > 100 µM | > 100 µM | 68 µM
COc1ccc(Br)cc1C(=O)Nc1ccccc1 | > 100 µM | > 100 µM | > 100 µM | > 100 µM | > 100 µM | > 100 µM | > 100 µM | > 63 µM | > 100 µM | > 100 µM | > 100 µM | > 100 µM | > 100 µM | > 100 µM
O=C(Nc1ccc(Sc2nc3ccccc3s2)c(Cl)c1)c1cc(Br)ccc1O | > 100 µM | 15 µM | > 100 µM | 0.12 µM | > 100 µM | > 100 µM | 0.17 µM | > 63 µM | 11 µM | > 100 µM | > 100 µM | 37 µM | 45 µM | 14 µM
O=C(Nc1cccc(Cl)c1)c1ccccc1O | > 100 µM | > 100 µM | > 100 µM | 3.1 µM | > 100 µM | > 100 µM | 4.2 µM | > 63 µM | > 100 µM | > 100 µM | > 100 µM | > 100 µM | 37 µM | 16 µM
O=C(Nc1cccc(Cl)c1)c1cccc(Br)c1O | > 100 µM | > 100 µM | > 100 µM | 1.3 µM | > 100 µM | > 100 µM | 2 µM | > 63 µM | > 100 µM | > 100 µM | > 100 µM | > 100 µM | 32 µM | 16 µM
O=C(Nc1ccccc1)c1cccc(Br)c1O | > 100 µM | > 100 µM | > 100 µM | 6.4 µM | > 100 µM | > 100 µM | 10 µM | > 63 µM | > 100 µM | > 100 µM | > 100 µM | > 100 µM | 82 µM | 56 µM
Cc1cc(C(C#N)c2ccc(Cl)cc2)c(Cl)cc1NC(=O)c1cc(I)cc(I)c1O (configuration not stated) [CLOSANTEL] | > 100 µM | 1.2 µM | > 100 µM | 0.47 µM | > 100 µM | > 100 µM | 0.47 µM | 6.1 µM | 1.5 µM | > 100 µM | 2.5 µM | 2.2 µM | 75 µM | 52 µM
O=C(Nc1ccc(Sc2nc3ccccc3s2)c(Cl)c1)c1cccc(Br)c1 | > 100 µM | > 100 µM | > 100 µM | > 100 µM | > 100 µM | > 100 µM | > 100 µM | > 63 µM | > 100 µM | > 100 µM | > 100 µM | > 100 µM | > 100 µM | 88 µM
COc1c(Br)cccc1C(=O)Nc1ccc(Sc2nc3ccccc3s2)c(Cl)c1 | > 100 µM | > 100 µM | > 100 µM | > 100 µM | > 100 µM | > 100 µM | > 100 µM | > 63 µM | > 100 µM | > 100 µM | > 100 µM | > 100 µM | > 100 µM | > 100 µM
O=C(Nc1cccc(Cl)c1)c1ccccc1 | > 100 µM | > 100 µM | > 100 µM | > 100 µM | > 100 µM | > 100 µM | > 100 µM | > 63 µM | > 100 µM | > 100 µM | > 100 µM | > 100 µM | > 100 µM | > 100 µM
O=C(Nc1ccc(Sc2nc3ccccc3s2)c(Cl)c1)c1cc(Br)cc(Br)c1 | > 100 µM | > 100 µM | > 100 µM | > 100 µM | > 100 µM | > 100 µM | > 100 µM | > 63 µM | > 100 µM | > 100 µM | > 100 µM | > 100 µM | > 100 µM | > 100 µM
O=C(Nc1cccc(Cl)c1)c1cccc(Br)c1 | > 100 µM | > 100 µM | > 100 µM | 47 µM | > 100 µM | > 100 µM | 68 µM | > 63 µM | > 100 µM | > 100 µM | > 100 µM | > 100 µM | 51 µM | 50 µM
O=C(Nc1ccccc1)c1cccc(Br)c1 | > 100 µM | > 100 µM | > 100 µM | > 100 µM | > 100 µM | > 100 µM | > 100 µM | > 63 µM | > 100 µM | > 100 µM | > 100 µM | > 100 µM | > 100 µM | > 100 µM
COc1ccc(Br)cc1C(=O)Nc1ccc(Sc2nc3ccccc3s2)cc1 | > 100 µM | > 100 µM | > 100 µM | > 100 µM | > 100 µM | > 100 µM | > 100 µM | > 63 µM | > 100 µM | > 100 µM | > 100 µM | > 100 µM | > 100 µM | > 100 µM
COc1c(Br)cc(Br)cc1C(=O)Nc1ccc(Sc2nc3ccccc3s2)c(Cl)c1 | > 100 µM | > 100 µM | > 100 µM | > 100 µM | > 100 µM | > 100 µM | > 100 µM | > 63 µM | > 100 µM | > 100 µM | > 100 µM | > 100 µM | > 100 µM | > 100 µM
